Assay results taken from ChEMBL document CHEMBL1142684, “Application of a flexible synthesis of (5R)-thiolactomycin to develop new inhibitors of type I fatty acid synthase” (J Med Chem, 2005).
pIC50: −log10 of the molar value. Converted amounts (≈) assume the structure as drawn.

Each compound was assayed on Mus musculus (assay: Maximum amount of weight loss in Balb/C mice after 7 days of 60 mg/kg intraperitoneal administration). Details: not given.
Format: functional
How it was run: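 Balb/C mice were given a single ip dose of 60 mg/kg in 100 µL DMSO (stock 10 mg/mL in DMSO), or vehicle alone. Mice were weighed daily until treated animals returned to pretreatment weight. The value is the maximum weight loss measured over 7 days.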
In the case of `C=CCNC(=O)COC1=CC(=O)S[C@]1(C)CCCCCCCC`, the Weight loss was 2.4%. With `CCCCCCCC[C@@]1(C)SC(=O)C=C1OCC(=O)OCC` the Weight loss was 2.7%. Work on `C[C@]1(Cc2ccccc2)SC(O)=CC1=O` yielded a Weight loss of 1.6%. `C=CCOC(=O)OC1=CC(=O)S[C@]1(C)CCCCCCCC` gave a Weight loss of 3.4%. With `CCCCCCCC[C@@]1(C)SC(O)=C(C)C1=O` the Weight loss was 0%. For `CCCCCCCC[C@@]1(C)SC(O)=C(C(C)=O)C1=O`, the Weight loss was 8.2%. `CCCCCCCC[C@@]1(C)SC(O)=CC1=O` was tested, and the Weight loss was 2%. `C/C=C/C(C)=C/[C@@]1(C)SC(O)=CC1=O` gave a Weight loss of 4.1%. Work on `CCCC/C=C/C=C/[C@@]1(C)SC(O)=CC1=O` yielded a Weight loss of 11%. Compound `CCCCCCCC[C@@]1(C)SC(=O)C=C1OC(=O)OCC` has a Weight loss of 7.1%. For `C=C/C(C)=C/[C@@]1(C)SC(=O)C=C1O`, the Weight loss was 7.8%. Work on `CCCCCCCC[C@@]1(C)SC(=O)C=C1OC(=O)OC` yielded a Weight loss of 6.1%. With `CC/C=C/C=C/[C@@]1(C)SC(O)=CC1=O` the Weight loss was 3.2%. With `CCCCCC[C@@]1(C)SC(=O)C=C1OCC(=O)NCC(=O)O` the Weight loss was 3.5%. For `C=C/C(C)=C/[C@@]1(C)SC(=O)C(C)=C1O` (stereo in doubt; form 2) [THIOLACTOMYCIN], the Weight loss was 2.6%.

Same assay, conditions: 60 mg/kg
`CCCCCCCC[C@@]1(C)SC(O)=C(C(C)O)C1=O` (stereo in doubt; 29) was tested, and the Weight loss was 3.5%. For `CCCCCCCC[C@@]1(C)SC(O)=C(C(C)O)C1=O` (stereo in doubt; 30), the Weight loss was 0.2%.

Each compound was assayed against Fatty acid synthase (Homo sapiens, UniProt P49327) (assay: Inhibitory concentration against purified human fatty acid synthase activity in ZR-75-1 breast cancer cells). Details: not given.
Sequence of Fatty acid synthase (P49327 whole entry): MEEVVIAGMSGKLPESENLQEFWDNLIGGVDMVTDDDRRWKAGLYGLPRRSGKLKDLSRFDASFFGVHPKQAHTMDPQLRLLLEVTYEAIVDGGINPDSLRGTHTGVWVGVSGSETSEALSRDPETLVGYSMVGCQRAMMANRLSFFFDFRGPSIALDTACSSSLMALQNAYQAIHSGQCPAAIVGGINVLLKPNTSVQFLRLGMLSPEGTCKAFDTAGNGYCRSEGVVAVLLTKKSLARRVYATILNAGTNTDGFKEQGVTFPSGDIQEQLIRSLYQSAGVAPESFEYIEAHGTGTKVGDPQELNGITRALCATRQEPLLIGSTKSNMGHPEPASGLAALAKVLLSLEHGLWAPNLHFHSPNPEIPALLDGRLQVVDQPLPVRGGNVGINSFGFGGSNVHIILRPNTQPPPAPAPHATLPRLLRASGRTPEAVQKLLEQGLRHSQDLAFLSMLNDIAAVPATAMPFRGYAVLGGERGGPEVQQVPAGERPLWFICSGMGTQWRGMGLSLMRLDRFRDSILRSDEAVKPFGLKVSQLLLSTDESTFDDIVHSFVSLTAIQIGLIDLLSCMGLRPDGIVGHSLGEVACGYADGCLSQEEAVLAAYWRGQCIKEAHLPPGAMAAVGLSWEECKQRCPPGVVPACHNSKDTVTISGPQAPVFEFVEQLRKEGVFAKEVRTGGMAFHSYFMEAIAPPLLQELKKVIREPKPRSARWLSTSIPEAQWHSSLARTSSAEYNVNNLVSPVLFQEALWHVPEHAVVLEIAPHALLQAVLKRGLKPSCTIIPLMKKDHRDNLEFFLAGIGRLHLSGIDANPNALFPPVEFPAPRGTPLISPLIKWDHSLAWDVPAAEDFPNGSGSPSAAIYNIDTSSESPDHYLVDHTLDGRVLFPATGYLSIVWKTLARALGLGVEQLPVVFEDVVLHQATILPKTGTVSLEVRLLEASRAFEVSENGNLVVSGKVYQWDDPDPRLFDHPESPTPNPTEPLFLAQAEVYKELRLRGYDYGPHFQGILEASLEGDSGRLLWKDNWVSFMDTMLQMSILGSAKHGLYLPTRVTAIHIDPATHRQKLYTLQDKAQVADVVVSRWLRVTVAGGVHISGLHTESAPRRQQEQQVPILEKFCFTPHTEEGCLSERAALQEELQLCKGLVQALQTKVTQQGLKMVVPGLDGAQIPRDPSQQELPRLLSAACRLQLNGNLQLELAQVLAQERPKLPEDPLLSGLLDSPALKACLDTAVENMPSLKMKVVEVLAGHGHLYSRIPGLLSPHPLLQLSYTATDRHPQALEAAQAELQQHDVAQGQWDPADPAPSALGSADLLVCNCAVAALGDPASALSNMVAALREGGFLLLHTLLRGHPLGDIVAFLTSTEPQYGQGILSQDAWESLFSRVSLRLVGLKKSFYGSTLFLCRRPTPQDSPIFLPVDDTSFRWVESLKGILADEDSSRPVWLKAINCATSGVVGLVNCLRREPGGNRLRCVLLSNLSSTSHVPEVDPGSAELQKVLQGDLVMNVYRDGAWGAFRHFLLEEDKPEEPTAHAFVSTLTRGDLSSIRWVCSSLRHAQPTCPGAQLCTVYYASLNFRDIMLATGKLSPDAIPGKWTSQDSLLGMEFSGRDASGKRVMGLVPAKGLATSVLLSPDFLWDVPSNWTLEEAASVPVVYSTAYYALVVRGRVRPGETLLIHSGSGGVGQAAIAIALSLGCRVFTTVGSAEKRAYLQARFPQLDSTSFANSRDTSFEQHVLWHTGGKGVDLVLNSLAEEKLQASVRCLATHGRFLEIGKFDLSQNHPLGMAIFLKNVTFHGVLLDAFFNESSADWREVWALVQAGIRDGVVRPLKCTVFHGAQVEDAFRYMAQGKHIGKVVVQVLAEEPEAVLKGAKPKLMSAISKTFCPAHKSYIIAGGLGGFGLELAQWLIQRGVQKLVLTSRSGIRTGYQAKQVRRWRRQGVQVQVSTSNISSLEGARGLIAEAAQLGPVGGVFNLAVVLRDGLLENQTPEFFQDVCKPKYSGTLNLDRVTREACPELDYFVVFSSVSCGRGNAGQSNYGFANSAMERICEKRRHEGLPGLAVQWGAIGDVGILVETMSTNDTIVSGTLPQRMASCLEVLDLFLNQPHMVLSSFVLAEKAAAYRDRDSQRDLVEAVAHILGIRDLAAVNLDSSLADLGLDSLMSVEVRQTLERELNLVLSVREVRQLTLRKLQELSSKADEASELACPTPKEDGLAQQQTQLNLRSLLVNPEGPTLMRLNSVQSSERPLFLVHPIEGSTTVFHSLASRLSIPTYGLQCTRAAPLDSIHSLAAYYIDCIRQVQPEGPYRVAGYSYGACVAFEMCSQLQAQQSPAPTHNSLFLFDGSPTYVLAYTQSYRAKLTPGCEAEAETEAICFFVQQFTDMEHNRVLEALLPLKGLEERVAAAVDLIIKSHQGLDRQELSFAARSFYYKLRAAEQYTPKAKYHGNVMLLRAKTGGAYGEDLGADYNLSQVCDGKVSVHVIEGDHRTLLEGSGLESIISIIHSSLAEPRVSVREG
How it was run: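 FAS purified from ZR-75-1 human breast cancer cells (2 µg per well). Overall reaction read at 37 °C as malonyl-CoA-dependent NADPH oxidation at 340 nm, every 10 s for 5 min. Average of duplicate runs; neg means IC50 > 50 µg/mL.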
Compound `C=CCNC(=O)COC1=CC(=O)S[C@]1(C)CCCCCCCC` has a pIC50 of under 3.83. `CCCCCCCC[C@@]1(C)SC(=O)C=C1OCC(=O)OCC` showed a pIC50 of under 3.82. `C[C@]1(Cc2ccccc2)SC(O)=CC1=O` showed a pIC50 of under 3.64. With `C=CCOC(=O)OC1=CC(=O)S[C@]1(C)CCCCCCCC` the pIC50 was 4.68. `CCCCCCCC[C@@]1(C)SC(O)=C(C)C1=O` was tested, and the pIC50 was 3.72. `CCCCCCCC[C@@]1(C)SC(O)=C(C(C)=O)C1=O` showed a pIC50 of under 3.75. `CCCCCCCC[C@@]1(C)SC(O)=CC1=O` showed a pIC50 of 4.78. `CCCCCC[C@@]1(C)SC(=O)C=C1OC` was tested, and the pIC50 was under 3.66. `CCCCCCCC[C@@]1(C)SC(=O)C=C1OC` was tested, and the pIC50 was under 3.71. In the case of `C/C=C/C(C)=C/[C@@]1(C)SC(O)=CC1=O`, the pIC50 was under 3.62. `CCCC/C=C/C=C/[C@@]1(C)SC(O)=CC1=O` was tested, and the pIC50 was 4.44. `CCCCCCCC[C@@]1(C)SC(=O)C=C1OC(=O)OCC` was tested, and the pIC50 was 4.83. `C=C/C(C)=C/[C@@]1(C)SC(=O)C=C1O` was tested, and the pIC50 was 4.37. With `CCCCCCCC[C@@]1(C)SC(=O)C=C1OC(=O)OC` the pIC50 was 5.16. `CC/C=C/C=C/[C@@]1(C)SC(O)=CC1=O` was tested, and the pIC50 was under 3.62. With `CCCCCC[C@@]1(C)SC(=O)C=C1OCC(=O)NCC(=O)O` the pIC50 was under 3.82. In the case of `CCCCCCCC[C@@]1(C)SC(O)=C(C(C)O)C1=O` (stereo in doubt; 29), the pIC50 was 4.70. Compound `CCCCCCCC[C@@]1(C)SC(O)=C(C(C)O)C1=O` (stereo in doubt; 30) has a pIC50 of 4.94. `C=C/C(C)=C/[C@@]1(C)SC(=O)C(C)=C1O` (stereo in doubt; form 2) [THIOLACTOMYCIN] gave a pIC50 of 3.85.

The compounds below were run on MCF7 (assay: Inhibitory concentration against fatty acid synthesis in MCF-7 breast cancer cells). Details: Homo sapiens, MCF7; read-out: IC50.
Format: functional, cell-based, Homo sapiens
`C=CCNC(=O)COC1=CC(=O)S[C@]1(C)CCCCCCCC` showed an IC50 of over 50 µg/mL. `CCCCCCCC[C@@]1(C)SC(=O)C=C1OCC(=O)OCC` gave an IC50 of 10.8 µg/mL (≈ 32.9 µM). In the case of `C[C@]1(Cc2ccccc2)SC(O)=CC1=O`, the IC50 was over 50 µg/mL. With `C=CCOC(=O)OC1=CC(=O)S[C@]1(C)CCCCCCCC` the IC50 was 14.2 µg/mL (≈ 43.5 µM). With `CCCCCCCC[C@@]1(C)SC(O)=C(C)C1=O` the IC50 was 16.5 µg/mL (≈ 64.3 µM). In the case of `CCCCCCCC[C@@]1(C)SC(O)=C(C(C)=O)C1=O`, the IC50 was 12 µg/mL (≈ 42.2 µM). Work on `CCCCCCCC[C@@]1(C)SC(O)=CC1=O` yielded an IC50 of 12.6 µg/mL (≈ 52 µM). For `CCCCCC[C@@]1(C)SC(=O)C=C1OC`, the IC50 was 14 µg/mL (≈ 61.3 µM). Compound `CCCCCCCC[C@@]1(C)SC(=O)C=C1OC` has an IC50 of over 50 µg/mL. `C/C=C/C(C)=C/[C@@]1(C)SC(O)=CC1=O` showed an IC50 of 17.3 µg/mL (≈ 82.3 µM). With `CCCC/C=C/C=C/[C@@]1(C)SC(O)=CC1=O` the IC50 was 22.6 µg/mL (≈ 94.8 µM). Compound `CCCCCCCC[C@@]1(C)SC(=O)C=C1OC(=O)OCC` has an IC50 of 14.5 µg/mL (≈ 46.1 µM). `CCCCCCCC[C@@]1(C)SC(=O)C=C1OC(=O)OC` was tested, and the IC50 was 10.7 µg/mL (≈ 35.6 µM). In the case of `CC/C=C/C=C/[C@@]1(C)SC(O)=CC1=O`, the IC50 was 16.9 µg/mL (≈ 80.4 µM). Work on `CCCCCC[C@@]1(C)SC(=O)C=C1OCC(=O)NCC(=O)O` yielded an IC50 of 6.6 µg/mL (≈ 20 µM). In the case of `CCCCCCCC[C@@]1(C)SC(O)=C(C(C)O)C1=O` (stereo in doubt; 29), the IC50 was 17.6 µg/mL (≈ 61.4 µM).

Same assay, conditions: mcf7
In the case of `CCCCCCCC[C@@]1(C)SC(O)=C(C(C)O)C1=O` (stereo in doubt; 30), the IC50 was 21.7 µg/mL (≈ 75.8 µM). Compound `C=C/C(C)=C/[C@@]1(C)SC(=O)C(C)=C1O` (stereo in doubt; form 2) [THIOLACTOMYCIN] has an IC50 of 41.8 µg/mL (≈ 199 µM).

The compounds below were run on MCF7 (assay: Inhibitory concentration against MCF-7 breast cancer cells in XTT assay (non radioactive assay)). Details: Homo sapiens, MCF7; read-out: IC50.
Format: functional, cell-based, Homo sapiens
How it was run: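 MCF-7 human breast cancer cells, cytotoxicity measured by XTT cell proliferation assay (nonradioactive). The procedure was adapted from the kit instructions. IC50 is the average of duplicate runs.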
`C=CCNC(=O)COC1=CC(=O)S[C@]1(C)CCCCCCCC` showed an IC50 of 12.1 µg/mL (≈ 35.6 µM). For `CCCCCCCC[C@@]1(C)SC(=O)C=C1OCC(=O)OCC`, the IC50 was 35.3 µg/mL (≈ 107 µM). In the case of `C[C@]1(Cc2ccccc2)SC(O)=CC1=O`, the IC50 was over 80 µg/mL. Compound `C=CCOC(=O)OC1=CC(=O)S[C@]1(C)CCCCCCCC` has an IC50 of 37.3 µg/mL (≈ 114 µM). In the case of `CCCCCCCC[C@@]1(C)SC(O)=C(C)C1=O`, the IC50 was 48 µg/mL (≈ 187 µM). Work on `CCCCCCCC[C@@]1(C)SC(O)=C(C(C)=O)C1=O` yielded an IC50 of 12.5 µg/mL (≈ 43.9 µM). `CCCCCCCC[C@@]1(C)SC(O)=CC1=O` was tested, and the IC50 was 17.6 µg/mL (≈ 72.6 µM). For `CCCCCC[C@@]1(C)SC(=O)C=C1OC`, the IC50 was 9.4 µg/mL (≈ 41.2 µM). Compound `CCCCCCCC[C@@]1(C)SC(=O)C=C1OC` has an IC50 of 16.4 µg/mL (≈ 64 µM). For `C/C=C/C(C)=C/[C@@]1(C)SC(O)=CC1=O`, the IC50 was over 80 µg/mL. For `CCCC/C=C/C=C/[C@@]1(C)SC(O)=CC1=O`, the IC50 was 60 µg/mL (≈ 252 µM). `CCCCCCCC[C@@]1(C)SC(=O)C=C1OC(=O)OCC` showed an IC50 of 15.1 µg/mL (≈ 48 µM). `C=C/C(C)=C/[C@@]1(C)SC(=O)C=C1O` gave an IC50 of over 80 µg/mL. Work on `CCCCCCCC[C@@]1(C)SC(=O)C=C1OC(=O)OC` yielded an IC50 of 21.6 µg/mL (≈ 71.9 µM). Work on `CC/C=C/C=C/[C@@]1(C)SC(O)=CC1=O` yielded an IC50 of over 80 µg/mL. `CCCCCCCC[C@@]1(C)SC(O)=C(C(C)O)C1=O` (stereo in doubt; 29) gave an IC50 of 23.9 µg/mL (≈ 83.4 µM).

Same assay, conditions: mcf7
`CCCCCCCC[C@@]1(C)SC(O)=C(C(C)O)C1=O` (stereo in doubt; 30) was tested, and the IC50 was 21 µg/mL (≈ 73.3 µM).
